Source: ChEMBL document CHEMBL5674881, “The therapeutic properties of resminostat for hepatocellular carcinoma” (2018)
Activity calls are given as the source filed them. The calls are words filed in the database; no cut-off is given here.

Tests used:
Hep 3B2 [1] = assay: Anti-proliferative activity against human Hep3B cells assessed as reduction in cell viability at 80 nM measured after 24 hrs in presence of 17-AAG by Fluoro Fire-Blue ProViaTox assay; settings: Hep 3B2, time 24.0 hrs
Hep 3B2 [2] = assay: Downregulation of STAT3 mRNA expression in human Hep3B cells at 80 nM incubated for 24 hrs in presence of 17-AAG by qRT-PCR analysis; format: functional, cell-based
Procedure, shortened: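 Hep3B cells given 80 nM drug, 17-AAG (50 nM) or both for 24 h. STAT3 and a gene panel (BCL-2, HSP90, ZFP64) measured at RNA level. Triplicates, three independent experiments, mean ± SD.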

Hep 3B2 [3] = assay: Anti-proliferative activity against human Hep3B cells assessed as increase in cleaved Caspase 3/7 level at 80 nM incubated for 24 hrs in presence of SGBS CM by Tetraplex-Assay Kit analysis; format: functional, cell-based
Procedure, shortened: (§1)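 Hep3B seeded at 20000 cells/well overnight, then treated with 30% differentiated SGBS conditioned medium with or without resminostat 80 nM for 24 h. Tetraplex caspase substrate buffer added during treatment for real-time cleavage read-out: Caspase 3/7 at Ex 535/Em 620 nm, Caspase 8 at Ex 490/Em 525 nm, Caspase 9 at Ex 370/Em 450 nm. Compared with controls or between treatments; n = 3.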

Hep 3B2 [4] = assay: Anti-proliferative activity against human Hep3B cells assessed as increase in expression at 80 nM incubated for 24 hrs by qRT-PCR analysis
Hep 3B2 [5] = assay: Anti-proliferative activity against human Hep3B cells assessed as increase in cleaved Caspase 9 level at 80 nM incubated for 24 hrs in presence of SGBS CM by Tetraplex-Assay Kit analysis; format: functional, cell-based
Procedure, shortened: as §1

Huh-7 = assay: Anti-proliferative activity against human Huh-7 cells assessed as reduced cell proliferation at 80 nM incubated for 24 hrs by Fluoro Fire-Blue ProViaTox assay; format: functional, cell-based
Hep 3B2 [6] = assay: Anti-proliferative activity against human Hep3B cells assessed as reduction in cell viability at 80 nM incubated for 24 hrs in presence of SC1 by Fluoro Fire-Blue ProViaTox assay relative to control; format: functional, cell-based
Hep 3B2 [7] = assay: Effect on human Hep3B cells assessed as reduction in HDAC1 mRNA level at 80 nM incubated for 24 hrs by qRT-PCR analysis; format: functional, cell-based
Procedure, shortened: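 RNA levels of HDAC1 and HDAC2 measured in Hep3B cells after 24 h with 80 nM drug, 17-AAG (50 nM) or the combination (n = 3). Cells grown in EMEM with 10% FBS at 37°C, 5% CO2.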

Hep 3B2 [8] = assay: Anti-proliferative activity against human Hep3B cells assessed as increase in BAX mRNA level at 80 nM incubated for 24 hrs by qRT-PCR analysis; format: functional, cell-based
Hep 3B2 [9] = assay: Anti-proliferative activity against human Hep3B cells assessed as reduction in cell viability at 80 nM for 24 hrs in presence of GSK343 by Fluoro Fire-Blue ProViaTox assay relative to control; format: functional
HepG2 [10] = assay: Anti-proliferative activity against human HepG2 cells assessed as reduced cell proliferation at 80 nM incubated for 24 hrs by Fluoro Fire-Blue ProViaTox assay; format: functional, cell-based
Hep 3B2 [11] = assay: Downregulation of HDAC1 expression in human Hep3B cells at 80 nM incubated for 24 hrs in presence of 17-AAG by qRT-PCR analysis; format: functional, cell-based
Hep 3B2 [12] = assay: Anti-proliferative activity against human Hep3B cells assessed as increase in p27 mRNA expression at 80 nM incubated for 24 hrs in presence of SGBS CM by qRT-PCR analysis; format: functional, cell-based
Hep 3B2 [13] = assay: Anti-proliferative activity against human Hep3B cells assessed as decrease in Cyclin D1 expression at 80 nM incubated for 24 hrs in presence of SGBS CM by qRT-PCR analysis; format: functional, cell-based
Hep 3B2 [14] = assay: Upregulation of BIM expression in human Hep3B cells at 80 nM incubated for 24 hrs by qRT-PCR analysis; format: functional, cell-based
Procedure, shortened: (§2)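 RNA levels of BCL-2, BIM, BAX and BAD measured in Hep3B cells after 24 h with 80 nM drug. Triplicates, three independent experiments, t-test.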

Hep 3B2 [15] = assay: Anti-proliferative activity against human Hep3B cells assessed as reduction in cell viability at 80 nM incubated for 24 hrs in presence of doxorubicin by Fluoro Fire-Blue ProViaTox assay relative to control; format: functional, cell-based
Hep 3B2 [16] = assay: Anti-proliferative activity against human Hep3B cells assessed as increase in Caspase 8 expression at 80 nM incubated for 24 hrs by qRT-PCR analysis; format: functional, cell-based
Hep 3B2 [17] = assay: Anti-proliferative activity against human Hep3B cells assessed as reduction in cell viability at 80 nM incubated for 24 hrs in presence of cisplatin by Fluoro Fire-Blue ProViaTox assay relative to control; format: functional, cell-based
Hep 3B2 [18] = assay: Downregulation of BCL2 expression in human Hep3B cells at 80 nM incubated for 24 hrs by qRT-PCR analysis; format: functional, cell-based
Hep 3B2 [19] = assay: Downregulation of EZH2 expression in human Hep3B cells at 80 nM incubated for 24 hrs in presence of GSK343 by qRT-PCR analysis; format: functional, cell-based
Hep 3B2 [20] = assay: Upregulation of BAX expression in human Hep3B cells at 80 nM incubated for 24 hrs by qRT-PCR analysis; format: functional, cell-based
Procedure, shortened: as §2

Hep 3B2 [21] = assay: Anti-proliferative activity against human Hep3B cells assessed as increase in Caspase 7 expression at 80 nM incubated for 24 hrs by qRT-PCR analysis; format: functional, cell-based
Hep 3B2 [22] = assay: Anti-proliferative activity against human Hep3B cells assessed as reduction in Vimentin protein expression level by measuring green fluorescence at 80 nM incubated for 24 hrs in presence of SGBS CM by immunofluorescence analysis
Hep 3B2 [23] = assay: Downregulation of STAT3 expression in human Hep3B cells at 80 nM incubated for 24 hrs in presence of GSK343 by qRT-PCR analysis; format: functional, cell-based
Procedure, shortened: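 RNA from Hep3B cells treated 24 h with GSK343 (7 nM) alone or with 80 nM drug; EZH2 and STAT3 levels compared between the two treatments. Cells grown in EMEM with 10% FBS, 2 mM L-glutamine, 37°C, 5% CO2.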

Hep 3B2 [24] = assay: Anti-proliferative activity against human Hep3B cells assessed as increase in IL-10 mRNA level at 80 nM incubated for 24 hrs in presence of SGBS CM by qRT-PCR analysis; format: functional, cell-based
HepG2 [25] = assay: Anti-proliferative activity against human HepG2 cells assessed as reduced cell proliferation at 80 nM incubated for 24 hrs in presence of SGBS CM by Fluoro Fire-Blue ProViaTox assay; format: functional, cell-based
Hep 3B2 [26] = assay: Anti-proliferative activity against human Hep3B cells assessed as cell proliferation at incubated for 24 hrs by Fluoro Fire-Blue ProViaTox assay; format: functional, cell-based; settings: dose 20-100 nM
Hep 3B2 [27] = assay: Anti-proliferative activity against human Hep3B cells assessed as decrease in TNF-alpha mRNA level at 80 nM incubated for 24 hrs in presence of SGBS CM by qRT-PCR analysis; format: functional, cell-based

SMILES: CN(C)Cc1ccc(S(=O)(=O)n2ccc(/C=C/C(=O)NO)c2)cc1 [RESMINOSTAT]
- Activity (Hep 3B2 [1]): Active
- Activity (Hep 3B2 [2]): Active
- Activity (Hep 3B2 [3]): Active
- Activity (Hep 3B2 [4]): Active
- Activity (Hep 3B2 [5]): Active
- Activity (Huh-7): Active
- Activity (Hep 3B2 [6]): Active
- Activity (Hep 3B2 [7]): Active
- Activity (Hep 3B2 [8]): Active
- Activity (Hep 3B2 [9]): 21.61%
- Activity (HepG2 [10]): Active
- Activity (Hep 3B2 [11]): Active
- Activity (Hep 3B2 [12]): Active
- Activity (Hep 3B2 [13]): Active
- Activity (Hep 3B2 [14]): Active
- Activity (Hep 3B2 [15]): Active
- Activity (Hep 3B2 [16]): Active
- Activity (Hep 3B2 [17]): Active
- Activity (Hep 3B2 [18]): Active
- Activity (Hep 3B2 [19]): Active
- Activity (Hep 3B2 [20]): Active
- Activity (Hep 3B2 [21]): Active
- Activity (Hep 3B2 [22]): Active
- Activity (Hep 3B2 [23]): Active
- Activity (Hep 3B2 [24]): Active
- Activity (HepG2 [25]): Active
- Activity (Hep 3B2 [26]): Dose-Dependent Effect
- Activity (Hep 3B2 [27]): Active
